High-throughput results deposited in PubChem BioAssay by several laboratories.
RanGTP-Impb inh: disruptors of Ran-importin-beta complex formation – biochemical, FRET, CFP-Ran, YFP-importin-beta, homogeneous, primary screen. cell-free CFP-Ran/YFP-importin-beta FRET ratio. inhibition, % (test concentration not listed). 1.1% of 300,000 active. AID 2216;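 active = more than half of the replicate wells show a fall in the fluorescence ratio signal beyond about 16%, limit read from the data, passing the limit was not always enough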
Runt-SMMHC FRET: Runt domain-CBFb-SMMHC interaction inhibition. Q01196+Q13951. Cerulean-Runt/Venus-CBFb-SMMHC FRET ratio 530/480, 1 h. inhibition, % at 20 µM. 0.74% of 220,000 active. AID 1434;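 active = mean inhibition across duplicate retests at 20 µM reaching about 50%, limit read from the data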;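 also: inhibitors lower the FRET ratio by blocking Runt binding to CBFb-SMMHC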
Hck Nef HTS: human Hck-Nef kinase inhibition | P08631 | Recombinant Hck-YEEI plus Nef, Z-Lyte FRET kinase assay | AID 463187 | 0.68% of 220,000 active | inhibition, % at 20 µM;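 active = Hck-Nef kinase inhibition above about 50%, limit read from the data; inactive = inhibition below that limit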
Target sequence (P08631 whole entry, looked up): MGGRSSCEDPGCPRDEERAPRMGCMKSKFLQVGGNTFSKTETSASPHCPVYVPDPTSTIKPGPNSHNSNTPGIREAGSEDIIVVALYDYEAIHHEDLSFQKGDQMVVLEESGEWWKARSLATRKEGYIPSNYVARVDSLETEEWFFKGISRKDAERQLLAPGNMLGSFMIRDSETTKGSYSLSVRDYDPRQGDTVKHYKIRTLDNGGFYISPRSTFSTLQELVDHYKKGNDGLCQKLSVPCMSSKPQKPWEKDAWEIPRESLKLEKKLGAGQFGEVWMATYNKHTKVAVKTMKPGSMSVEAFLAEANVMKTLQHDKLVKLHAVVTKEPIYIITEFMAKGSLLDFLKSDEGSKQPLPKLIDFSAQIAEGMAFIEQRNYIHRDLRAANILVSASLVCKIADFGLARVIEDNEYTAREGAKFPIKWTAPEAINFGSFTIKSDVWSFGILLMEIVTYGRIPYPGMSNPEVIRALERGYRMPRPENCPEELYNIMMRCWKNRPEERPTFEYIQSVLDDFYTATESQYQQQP
Runt-CBFb FRET: inhibitors of human RUNX1 Runt domain binding to CBFb. Q01196+Q13951. AID 1496. inhibition, % at 20 µM. 0.46% of 220,000 active. Cerulean-Runt/Venus-CBFb FRET ratio 530/480, 1 h;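 active = inhibition over about 50% at 20 µM in the single-dose screen, limit read from the data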
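Assay system: Cerulean-Runt domain / Medium: Tris 50 mM pH 7.5, KCl, K2SO4, 0.01% BSA / Timing: protein complex preformed 1 h, compound exposure 1 h, room temperature, dark / Measured by: FRET, excitation 422 nm, emission at 530 and 480 nm / Evaluation: loss of energy transfer signal / Control set: 5 µM unlabeled CBFb as full-inhibition high control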
Numbers stand for hits; – = inactive; ? = inconclusive; · = not tested or not shown; + = active, no number. Rows were chosen to be rich in hits. Some 1.7% of all compounds tested hit in one or more screens of this group.

SMILES	RanGTP-Impb inh	Runt-SMMHC FRET	Hck Nef HTS	Runt-CBFb FRET
CC(C)OC(=O)CSc1nnc2n1C(C)(C)Cc1ccccc1-2	–	132	–	121
CCCN1C2CCCC1CC(NC(=S)Nc1ccc(OC)cc1)C2 (centres undefined)	–	71.0	–	–
COc1ccc(-c2ccc(-c3noc(C4CCCCC4)n3)c(OC)n2)cc1	19	–	–	–
CCOC(=O)N1CCc2c(sc(NC(=O)c3ccc(S(=O)(=O)N4CCCC4)cc3)c2C#N)C1	–	–	–	–
COC(=O)NC(Nc1sc2c(c1C(N)=O)CCCC2)(C(=O)OC)C(F)(F)F (centres undefined)	–	–	–	–
CCc1ccc(CN(C)C(=O)CCc2nc3ccccc3n(-c3ccc(OC)cc3)c2=O)cc1	–	–	–	–
Clc1ccc(-c2nc(N3CCCCC3)nc3ccccc23)cc1	25	88	–	–
CCCCCC(=O)NNC(=O)c1ccc(F)cc1	?	–	–	–
N#Cc1c(N)n(-c2ccc(C(=O)O)cc2)c2nc3ccccc3nc12	50	82	–	92
CCCOc1ccc2c(CC)cc(=O)oc2c1C	–	–	–	–
COc1ccccc1NC(=O)CC12CC3CC(CC(Br)(C3)C1)C2	–	·	·	·
Nc1nc(N)nc(-c2ccc(Oc3ccccc3)cc2)n1	–	–	–	–
O=C(O)CCCC(=O)N1CCN(c2nc(-c3ccccc3Cl)c3cc(Br)ccc3n2)CC1	35	·	·	·
Nc1c(S(=O)(=O)c2cccs2)c2nc3ccccc3nc2n1/N=C/c1cccc(O)c1	–	–	–	–
O=C(c1cccs1)c1ccc(-c2cccs2)s1	42	–	–	–
CCNC(=O)CN(c1ccc(F)cc1)S(=O)(=O)c1ccc2c(c1)OCCO2	–	·	·	·
O=c1c2ccccc2sn1-c1ccc(S(=O)(=O)N2CCCCC2)cc1	–	·	–	·
CC(OC(=O)CCCC(=O)Nc1ccccc1)C(=O)c1ccccc1 (centres undefined)	–	·	·	·
Cc1cccn2c(=O)c3cc(C(=O)NCCN4CCOCC4)n(Cc4ccccc4)c3nc12	·	–	·	–
CC(C)(C)c1nc(SCC(=O)c2ccccc2)c2ccccc2n1	–	–	–	–
O=C(CCC1N=C2c3ccccc3N=C(SCc3ccc(F)cc3)N2C1=O)NCc1ccco1 (centres undefined)	?	–	–	–
Cc1cccn2c(=O)c3cc(C(=O)NCC4CCCO4)c(=N)n(CC4CCCO4)c3nc12 (centres undefined)	187.7	·	·	·
COc1ccc2c(c1)O/C(=C\c1sccc1C)C2=O	29	–	–	–
CC1CCC(NC(=O)c2nc(Cn3ccc([N+](=O)[O-])n3)no2)CC1 (centres undefined)	–	·	·	·
Cc1cccn2c(=O)c3cc(C(=O)NC4CCCC4)c(=N)n(CCCN4CCOCC4)c3nc12	175.0	·	·	·
SMILES	RanGTP-Impb inh	Runt-SMMHC FRET	Hck Nef HTS	Runt-CBFb FRET
O=C(c1cccnc1)N1CCN(c2ccccc2Cl)CC1	–	–	–	–
CCOC(=O)N1CCN(c2nc(-c3ccccc3)c3ccccc3n2)CC1	18	·	·	·
Cc1cccn2c(=O)c3cc(C(=O)NCCN4CCOCC4)c(=N)n(CCN4CCOCC4)c3nc12	127.8	·	·	·
CCCn1nc(NC(=O)c2cccs2)c2cc3ccccc3nc21	60.8	50.2	–	·
COc1cccc2sc3ccc(C#CC4(O)CCCCC4)cc3c(=O)c12	49	·	·	·
N#Cc1c(-c2cccs2)cc(-c2cccs2)[nH]c1=O	45	80	109	86
Cc1c(O)ccc2c(CN3CCOCC3)cc(=O)oc12	53	·	·	·
COc1cc(-c2nc3cnccn3c2Nc2c(C)cccc2C)ccc1O	52	–	–	–
NC(=O)[C@@H]1CCCN1Cc1c(C(=O)N2CCN(C3CCCCC3)CC2)nc2ccccn12	112	·	·	·
COc1ccc(-n2ncc3c2CC(C)(C)CC3NC(=O)C2=CC(=O)CC(C)(C)O2)cc1 (centres undefined)	–	·	·	·
COC(=O)c1ccc(CSc2ccc3nnc(-c4ccc(OC)c(OC)c4)n3n2)o1	–	·	·	·
N#C/C(=C(/O)COC(=O)CCc1ccc(S(=O)(=O)N2CCOCC2)cc1)c1nc2ccccc2[nH]1	28.8	–	–	–
CC(C)N1CCc2c(sc(NC(=S)NC(=O)c3ccccc3)c2C#N)C1	162	60	–	–
Cc1cc(O)ccc1Nc1nc(-c2cccs2)cs1	–	–	57	–
CCCCn1nnc(NC(=S)NC(=O)c2ccc(OCC)c([N+](=O)[O-])c2)n1	–	·	·	·
COCCNC(=O)/C(C#N)=C/c1c(N2CCN(C)CC2)nc2ccccn2c1=O	97.4	·	·	·
O=S(=O)(Cc1ccccc1)NCC1CCCN(Cc2ccc3nonc3c2)C1 (centres undefined)	–	–	–	–
CCc1nc(NCc2ccccc2)c(C#N)c2c1CCCC2	–	–	–	–
CCNC(=S)/N=C(/Nc1ccccc1)Nc1nc(C)cc(C)n1	?	–	–	–
CCc1ccc(/C=C2\Oc3c(ccc(O)c3CN3CCN(CCO)CC3)C2=O)cc1	–	81	–	–
CCOC(=O)c1c(-c2ccccc2)csc1NC(=O)c1cccc(N2C(=O)CCC2=O)c1	–	–	–	–
COc1cc(C(=S)N2CCCCC2)ccc1O	·	–	–	–
CC1CN(c2nc3ccccc3nc2C(C#N)C(=O)OC2CCCCC2)CC(C)O1 (centres undefined)	?	–	–	–
CCCc1cc(Nc2c(C)n(C)n(-c3ccccc3)c2=O)n2c(nc3ccccc32)c1C#N	107.4	–	–	–
COc1cccc(CN2C(=O)c3ccccc3S2(=O)=O)c1	–	·	·	·
SMILES	RanGTP-Impb inh	Runt-SMMHC FRET	Hck Nef HTS	Runt-CBFb FRET
CCOC(=O)N1CCC(=NNC(=O)c2ccccc2F)CC1	·	–	–	–
Cc1cccn2c(=O)c(/C=C(\C#N)C(=O)NCc3ccco3)c(N3CCCCCC3)nc12	–	–	–	97
CN(C)c1ccc(-c2ccc3c(=O)c4ccccc4n(C)c3c2)cn1	19	·	·	·
CCOC(=O)c1cc(-c2cccc([N+](=O)[O-])c2)on1	?	–	–	–
Cc1[nH]c2ccccc2c1CCCO	18	–	–	–
Cc1cccn2c(=O)c3cc(C(=O)NCC4CCCO4)c(=N)n(C4CCCCC4)c3nc12 (centres undefined)	+	·	·	·
CCN1CCc2c(C#N)c(N3CCOCC3)nc(NCc3ccccc3)c2C1	28	58	–	–
Cc1cccn2c(CN3CCCC(c4ccccc4)C3)c(C(=O)N3CCOCC3)nc12 (centres undefined)	–	–	–	–
CCOC(=O)C(=O)Cc1nc2ccccc2s1	52	–	–	–
COCCNC(=O)c1cc(-c2cccs2)on1	–	–	–	–
Cc1ccc2nc(N3CCN(C=O)CC3)nc(-c3ccccc3)c2c1	54	88	–	–
CC(C)CCn1cnc2c(oc3nc4c(cc32)CCCC4)c1=O	–	–	–	–
CSc1nc(-c2cccs2)c(C#N)c(=O)[nH]1	–	–	–	–
COc1cccc(-c2cn3nc4c(nc3n2)CCCC4)c1	46	–	–	–
Cc1cccc(NC(=O)CN2C(=O)S/C(=C\c3ccc(-c4cccc(C(=O)O)c4C)o3)C2=O)c1	41	–	–	–
